Experimental findings from ChEMBL document CHEMBL1156575, “Toward an optimal blood-brain barrier shuttle by synthesis and evaluation of peptide libraries” (J Med Chem, 2008) are described below.

Where a SMILES comes first, the peptide text is derived from it. [ ]: non-standard residue; d: D form. Tpi = O=C(O)[C@@H]1Cc2c([nH]c3ccccc23)CN1; NMeW = CN[C@@H](Cc1c[nH]c2ccccc12)C(=O)O; 2Nal = N[C@@H](Cc1ccc2ccccc2c1)C(=O)O; Dopa = N[C@@H](Cc1ccc(O)c(O)c1)C(=O)O; NMehPhe = CN[C@@H](CCc1ccccc1)C(=O)O; NMeF = CN[C@@H](Cc1ccccc1)C(=O)O; NMePhg = CN[C@H](C(=O)O)c1ccccc1; 3Pal = N[C@@H](Cc1cccnc1)C(=O)O; Tic = O=C(O)[C@@H]1Cc2ccccc2CN1; Phg = N[C@H](C(=O)O)c1ccccc1

Usually fraction remaining stands for what is left of the initial amount, in per cent. Low values mean more turnover, high ones less turnover.

One series has as its system HeLa. The series is described as follows: Cytotoxicity against human HeLa cells at 25 to 100 uM after 24 hrs by MTT assay. Type of series: functional, cell-based. The essentials: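 HeLa cells seeded at 7000 cells/well and grown 24 h, then given peptide in medium (solutions centrifuged first, as not fully soluble) at 25, 50 and 100 µM for 24 h at 37 °C. MTT added at 22 h (0.5 mg/mL final) for 2 h. Formazan dissolved in 2-propanol, A570 read after 45 min. Viability is % of untreated cells; mean ± SD.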
(In general: Formazan colour is commonly taken as a measure of viable cells.)

Series [1] is described as follows: Membrane permeability by PAMPA.
The nature of series [2]: Membrane permeability assessed as passive transport after 4 hrs by PAMPA. (In general: The PAMPA barrier holds no transporters, so it reflects passive diffusion.)
A short description of series [3]: Membrane permeability by PAMPA in presence of 20% 1-propanol. The series is classed as ADME. Conditions: read-out: permeability. The essentials: (§1)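 PAMPA-BBB model, 200 µM compound in pION buffer pH 7.4 with 20% 1-propanol in the donor well. Filter coated with phospholipid mix (20 mg/mL in dodecane); acceptor holds buffer plus 1-propanol. Incubated 4 h at room temperature, saturated humidity, orbital shaking 100 rpm. Donor and acceptor quantified by RP-HPLC. % transport at 4 h and Pe (eq 1) calculated; mean ± SD.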

A short description of series [4]: Membrane permeability assessed as passive transport after 4 hrs by PAMPA in presence of 20% 1-propanol. Type of series: ADME. The essentials: as §1
The nature of series [5]: Stability in human serum after 12 hrs.

As to `CC(=O)N[C@@H](Cc1ccc2ccccc2c1)C(=O)N(C)[C@@H](Cc1ccccc1)C(=O)N(C)[C@@H](Cc1ccccc1)C(=O)N(C)[C@@H](Cc1ccccc1)C(N)=O` (Ac-[2Nal][NMeF][NMeF][NMeF]-NH2), the Activity entry with HeLa is “Not toxic”.

In series [1], `CN(C(=O)[C@@H](N)Cc1ccc(O)c(O)c1)[C@@H](Cc1ccccc1)C(=O)N(C)[C@@H](Cc1ccccc1)C(=O)N(C)[C@@H](Cc1ccccc1)C(=O)N(C)[C@@H](Cc1ccccc1)C(N)=O` (H-[Dopa][NMeF][NMeF][NMeF][NMeF]-NH2) yielded a Papp of 1.1 ×10⁻⁶ cm/s. The permeability in series [2] worked out at 2.4%.

In series [1] (permeability), `CN(C(=O)[C@@H]1Cc2c([nH]c3ccccc23)CN1)[C@@H](Cc1ccccc1)C(=O)N(C)[C@@H](Cc1ccccc1)C(=O)N(C)[C@@H](Cc1ccccc1)C(N)=O` (H-[Tpi][NMeF][NMeF][NMeF]-NH2) showed a Papp of 0.6 ×10⁻⁶ cm/s. The permeability in series [2] is reported as 1.3%.

On to `CC(C)NCC(O)COc1cccc2ccccc12` (centres undefined) [PROPRANOLOL], for which the Papp in series [1] (permeability) turned out to be 6.9 ×10⁻⁶ cm/s; in series [3], 8.4 ×10⁻⁶ cm/s. Also, the permeability in series [2] is on record as 13.5%; in series [4], 14.9%.

In the case of `CC(=O)N(C)[C@@H](Cc1c[nH]c2ccccc12)C(=O)N(C)[C@@H](Cc1ccccc1)C(=O)N(C)[C@@H](Cc1ccccc1)C(=O)N(C)[C@@H](Cc1ccccc1)C(N)=O` (Ac-[NMeW][NMeF][NMeF][NMeF]-NH2), the Papp in series [1] (permeability) is 1.4 ×10⁻⁶ cm/s. Also, the permeability in series [2] worked out at 2.9%.

Consider `CC(=O)N[C@@H](Cc1cccnc1)C(=O)N(C)[C@@H](Cc1ccccc1)C(=O)N(C)[C@@H](Cc1ccccc1)C(=O)N(C)[C@@H](Cc1ccccc1)C(N)=O` (Ac-[3Pal][NMeF][NMeF][NMeF]-NH2), for which the Papp in series [1] (permeability) amounted to 1.2 ×10⁻⁶ cm/s. Moreover, in series [2], the permeability came out at 2.5%.

Turning to `CC(=O)N1Cc2[nH]c3ccccc3c2C[C@H]1C(=O)N(C)[C@@H](Cc1ccccc1)C(=O)N(C)[C@@H](Cc1ccccc1)C(=O)N(C)[C@@H](Cc1ccccc1)C(N)=O` (Ac-[Tpi][NMeF][NMeF][NMeF]-NH2), the Papp in series [1] (permeability) worked out at 1.5 ×10⁻⁶ cm/s. Moreover, in series [2], the permeability was determined as 3.2%.

On to `NC(=O)N1c2ccccc2C=Cc2ccccc21` [CARBAMAZEPINE], for which the figures for the Papp in series [1] (permeability) and in series [3] were 8 ×10⁻⁶ cm/s and 12.8 ×10⁻⁶ cm/s, respectively. In addition, the permeability is on record as 16.8% in series [2] and 20.6% in series [4].

In the case of `N[C@@H](Cc1ccc(O)c(O)c1)C(=O)O` [LEVODOPA], the permeability in series [2] and in series [4] was 0% each time.

With `CC(=O)N[C@@H](Cc1c[nH]c2ccccc12)C(=O)N(C)[C@@H](Cc1ccccc1)C(=O)N(C)[C@@H](Cc1ccccc1)C(=O)N(C)[C@@H](Cc1ccccc1)C(N)=O` (Ac-W[NMeF][NMeF][NMeF]-NH2), the Papp in series [1] (permeability) was 1.8 ×10⁻⁶ cm/s. In addition, in series [2], the permeability came out at 3.9%.

`CC(=O)N1Cc2ccccc2C[C@H]1C(=O)N(C)[C@@H](Cc1ccccc1)C(=O)N(C)[C@@H](Cc1ccccc1)C(=O)N(C)[C@@H](Cc1ccccc1)C(N)=O` (Ac-[Tic][NMeF][NMeF][NMeF]-NH2) showed a Papp in series [1] (permeability) of 2 ×10⁻⁶ cm/s. Besides, the permeability in series [2] is given as 4.3%.

As to `CC(=O)N(C)[C@@H](CCc1ccccc1)C(=O)N(C)[C@@H](Cc1ccccc1)C(=O)N(C)[C@@H](Cc1ccccc1)C(=O)N(C)[C@@H](Cc1ccccc1)C(N)=O` (Ac-[NMehPhe][NMeF][NMeF][NMeF]-NH2), in series [1] (permeability), the Papp is 1.8 ×10⁻⁶ cm/s. The permeability in series [2] amounted to 3.7%.

As to `CC(=O)N(C)[C@@H](Cc1ccccc1)C(=O)N(C)[C@@H](Cc1ccccc1)C(=O)N(C)[C@@H](Cc1ccccc1)C(=O)N(C)[C@@H](Cc1ccccc1)C(=O)O` (Ac-[NMeF][NMeF][NMeF][NMeF]-OH), the Papp in series [1] (permeability) is 0.9 ×10⁻⁶ cm/s. The permeability in series [2] came to 1.9%.

In series [1] (permeability), `CC(=O)N(C)[C@H](C(=O)N(C)[C@@H](Cc1ccccc1)C(=O)N(C)[C@@H](Cc1ccccc1)C(=O)N(C)[C@@H](Cc1ccccc1)C(N)=O)c1ccccc1` (Ac-[NMePhg][NMeF][NMeF][NMeF]-NH2) came in with a Papp of 0.7 ×10⁻⁶ cm/s. In series [2], the permeability is 1.5%.

Consider `Cn1c(=O)c2c(ncn2C)n(C)c1=O` [CAFFEINE], for which the Papp in series [1] (permeability) and in series [3] was 1.8 ×10⁻⁶ cm/s throughout. Also, the permeability in series [2] and in series [4] was 3.6% each time.

As to `CC(=O)N(C)[C@@H](Cc1ccccc1)C(=O)N(C)[C@@H](Cc1ccccc1)C(=O)N(C)[C@@H](Cc1ccccc1)C(=O)N(C)[C@@H](Cc1ccccc1)C(N)=O` (stereo in doubt; form 2), the Activity result in the series on HeLa is “Not toxic”. This molecule also showed a share remaining at 12 h in series [5] of 91%.

Molecule `CN(C(=O)[C@H](Cc1ccc2ccccc2c1)NC(=O)[C@@H](N)Cc1ccc(O)c(O)c1)[C@@H](Cc1ccccc1)C(=O)N(C)[C@@H](Cc1ccccc1)C(=O)N(C)[C@@H](Cc1ccccc1)C(N)=O` (H-[Dopa][2Nal][NMeF][NMeF][NMeF]-NH2) came in with a Papp in series [1] of 0.3 ×10⁻⁶ cm/s. The permeability in series [2] amounted to 0.7%.

Take `CN(C(=O)[C@@H]1Cc2ccccc2CN1)[C@@H](Cc1ccccc1)C(=O)N(C)[C@@H](Cc1ccccc1)C(=O)N(C)[C@@H](Cc1ccccc1)C(N)=O` (H-[Tic][NMeF][NMeF][NMeF]-NH2): the Papp in series [1] (permeability) turned out to be 2.2 ×10⁻⁶ cm/s. Also, the permeability in series [2] was determined as 4.6%.

Regarding `CC(=O)N[C@H](C(=O)N(C)[C@@H](Cc1ccccc1)C(=O)N(C)[C@@H](Cc1ccccc1)C(=O)N(C)[C@@H](Cc1ccccc1)C(N)=O)c1ccccc1` (Ac-[Phg][NMeF][NMeF][NMeF]-NH2), the permeability in series [2] is 0%.

As for `NCCc1ccc(O)c(O)c1` [DOPAMINE], the permeability in series [2] and in series [4] was 0% throughout.
